Reference: ChEMBL document CHEMBL2401625, “Synthesis and evaluation of pharmacological properties of some new xanthone derivatives with piperazine moiety” (Bioorg Med Chem Lett, 2013)
The source made the active and inactive calls. No cut-off for these calls is given here.

Experiments:
Rattus norvegicus [1] = assay: Anticonvulsant activity in Sprague-Dawley rat assessed as protection against maximal electroshock-induced seizures at 30 mg/kg, po after 4 hrs; assay type: functional, organism-based; design: dose 30 mg/kg
How it was run: (§1)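 Rats dosed orally at 30 mg/kg and tested in MES at several time points after dosing. Protection means seizures were prevented. Result is recorded as number of animals protected over number tested.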

Rattus norvegicus [2] = assay: Anticonvulsant activity in Sprague-Dawley rat assessed as protection against maximal electroshock-induced seizures at 30 mg/kg, po after 2 hrs; assay type: functional, organism-based; design: dose 30 mg/kg; how it was run: as §1
Mus musculus [3] = assay: Anticonvulsant activity in CF1 mouse assessed as protection against maximal electroshock-induced seizures at 30 mg/kg, ip after 0.5 hrs; assay type: functional, organism-based; design: dose 30 mg/kg
How it was run: (§2)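 Mice given compound i.p. at 30, 100 or 300 mg/kg and tested 0.5 or 4 h after dosing. Seizures were induced by maximal electroshock (MES) or subcutaneous metrazole (ScMet). Prevention of seizures counts as protection. Result is recorded as number of animals protected over number tested.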

Rattus norvegicus [4] = organism: Rattus norvegicus; assay: Displacement of [3H]CGP-12177 from beta1-adrenergic receptor in rat cerebral cortex at 50 uM after 60 mins by scintillation counting; assay type: tissue-based
[5] = target: T1, Adrenergic receptor alpha-1 (Rattus norvegicus, UniProt P15823+P23944+P43140); assay: Displacement of [3H]prazosin from alpha1-adrenergic receptor in rat cerebral cortex after 30 mins by scintillation counting; assay type: tissue-based
T1 sequence (P15823 whole entry): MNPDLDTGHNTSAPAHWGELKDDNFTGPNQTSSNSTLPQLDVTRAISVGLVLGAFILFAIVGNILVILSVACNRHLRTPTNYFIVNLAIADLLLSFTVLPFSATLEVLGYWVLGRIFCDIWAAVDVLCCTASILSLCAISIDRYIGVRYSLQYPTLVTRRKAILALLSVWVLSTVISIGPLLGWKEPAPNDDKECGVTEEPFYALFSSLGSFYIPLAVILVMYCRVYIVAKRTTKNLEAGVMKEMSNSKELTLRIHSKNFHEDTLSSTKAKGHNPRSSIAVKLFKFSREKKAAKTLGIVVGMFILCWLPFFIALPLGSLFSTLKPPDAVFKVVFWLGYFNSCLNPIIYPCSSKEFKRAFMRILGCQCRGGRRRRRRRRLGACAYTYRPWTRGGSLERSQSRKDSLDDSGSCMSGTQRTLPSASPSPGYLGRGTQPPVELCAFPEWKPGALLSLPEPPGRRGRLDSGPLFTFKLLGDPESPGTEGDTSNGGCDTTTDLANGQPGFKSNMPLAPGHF
T1 sequence (P23944 whole entry): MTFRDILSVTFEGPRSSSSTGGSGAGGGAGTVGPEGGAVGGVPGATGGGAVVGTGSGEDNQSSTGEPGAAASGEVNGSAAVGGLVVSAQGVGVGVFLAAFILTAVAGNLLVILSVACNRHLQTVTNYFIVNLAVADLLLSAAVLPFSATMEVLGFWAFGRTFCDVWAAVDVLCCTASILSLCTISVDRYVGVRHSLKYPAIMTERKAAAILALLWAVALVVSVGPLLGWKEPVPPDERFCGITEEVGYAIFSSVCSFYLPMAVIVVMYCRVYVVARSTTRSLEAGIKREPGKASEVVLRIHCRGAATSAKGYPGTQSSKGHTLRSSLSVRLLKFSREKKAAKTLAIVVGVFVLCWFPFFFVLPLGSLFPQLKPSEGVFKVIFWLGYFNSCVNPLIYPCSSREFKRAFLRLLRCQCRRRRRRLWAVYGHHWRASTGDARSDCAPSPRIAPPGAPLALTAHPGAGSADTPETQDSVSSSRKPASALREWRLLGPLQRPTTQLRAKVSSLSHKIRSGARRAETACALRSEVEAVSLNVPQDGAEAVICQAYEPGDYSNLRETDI
T1 sequence (P43140 whole entry): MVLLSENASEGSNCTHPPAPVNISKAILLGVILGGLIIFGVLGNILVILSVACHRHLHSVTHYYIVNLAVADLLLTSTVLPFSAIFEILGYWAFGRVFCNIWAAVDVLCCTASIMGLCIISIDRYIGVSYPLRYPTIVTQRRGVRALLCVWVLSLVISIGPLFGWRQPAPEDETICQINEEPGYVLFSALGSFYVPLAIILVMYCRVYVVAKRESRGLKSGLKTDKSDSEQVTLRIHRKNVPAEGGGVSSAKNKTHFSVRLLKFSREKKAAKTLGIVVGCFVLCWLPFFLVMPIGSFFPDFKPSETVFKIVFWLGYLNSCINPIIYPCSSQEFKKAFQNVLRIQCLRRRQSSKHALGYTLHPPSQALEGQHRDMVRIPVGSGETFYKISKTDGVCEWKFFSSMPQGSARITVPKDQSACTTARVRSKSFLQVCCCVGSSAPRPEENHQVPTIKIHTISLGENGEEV
How it was run: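 Radioligand binding on rat brain tissue membranes, run in 96-well format. [3H]prazosin was used for α1 (n = 2) and [3H]CGP-12177 for β1 (n = 2). Ki was calculated by the Cheng–Prusoff equation.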

[6] = target: 5-hydroxytryptamine receptor 6 (Homo sapiens, UniProt P50406); assay: Displacement of [3H]LSD from human 5HT6 receptor expressed in HEK293 cells after 1 hr; assay type: cell-based
5-hydroxytryptamine receptor 6, sequence (P50406 whole entry): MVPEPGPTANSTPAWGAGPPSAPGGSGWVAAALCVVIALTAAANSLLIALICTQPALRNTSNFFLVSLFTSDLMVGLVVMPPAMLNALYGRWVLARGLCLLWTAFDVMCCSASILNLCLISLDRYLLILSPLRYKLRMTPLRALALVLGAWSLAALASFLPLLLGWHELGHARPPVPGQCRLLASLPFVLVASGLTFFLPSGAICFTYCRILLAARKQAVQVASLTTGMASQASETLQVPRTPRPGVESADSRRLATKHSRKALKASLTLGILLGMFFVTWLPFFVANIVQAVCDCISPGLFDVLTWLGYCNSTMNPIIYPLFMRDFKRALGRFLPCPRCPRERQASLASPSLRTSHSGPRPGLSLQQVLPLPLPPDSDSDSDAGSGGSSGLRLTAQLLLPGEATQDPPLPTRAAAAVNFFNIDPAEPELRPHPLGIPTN

Rattus norvegicus [7] = assay: Anticonvulsant activity in Sprague-Dawley rat assessed as protection against maximal electroshock-induced seizures at 30 mg/kg, po after 0.25 hrs; assay type: functional, organism-based; design: dose 30 mg/kg; how it was run: as §1
Mus musculus [8] = assay: Neurotoxicity in CF1 mouse assessed as minimal motor impairment at 30 mg/kg, ip after 4 hrs by rotorod test; assay type: toxicity, organism-based; design: dose 30 mg/kg, route intraperitoneal; conditions: in vivo
How it was run: (§3)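 Rotarod neurotoxicity screen in mice dosed i.p. at 30, 100 or 300 mg/kg, read 0.5 or 4 h after dosing. The animal must stay on a rod rotating at 6 rpm without falling, measured 3 times within 1 min. A fall counts as minimal motor impairment. Result is recorded as impaired animals over animals used.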

Mus musculus [9] = assay: Neurotoxicity in CF1 mouse assessed as minimal motor impairment at 300 mg/kg, ip after 0.5 hrs by rotorod test; assay type: toxicity, organism-based; design: dose 300 mg/kg, route intraperitoneal; conditions: in vivo; how it was run: as §3
Mus musculus [10] = assay: Neurotoxicity in CF1 mouse assessed as minimal motor impairment at 30 mg/kg, ip after 0.5 hrs by rotorod test; assay type: toxicity, organism-based; design: dose 30 mg/kg, route intraperitoneal; conditions: in vivo; how it was run: as §3
Mus musculus [11] = assay: Anticonvulsant activity in CF1 mouse assessed as protection against subcutaneous metrazole-induced seizures at 100 mg/kg, ip after 4 hrs; assay type: functional, organism-based; design: dose 100 mg/kg; how it was run: as §2
Mus musculus [12] = assay: Anticonvulsant activity in CF1 mouse assessed as protection against subcutaneous metrazole-induced seizures at 30 mg/kg, ip after 4 hrs; assay type: functional, organism-based; design: dose 30 mg/kg; how it was run: as §2
Mus musculus [13] = assay: Anticonvulsant activity in CF1 mouse assessed as protection against maximal electroshock-induced seizures at 100 mg/kg, ip after 4 hrs; assay type: functional, organism-based; design: dose 100 mg/kg; how it was run: as §2
Rattus norvegicus [14] = assay: Neurotoxicity in Sprague-Dawley rat assessed as minimal motor impairment at 30 mg/kg, po after 1 hr by rotorod test; conditions: in vivo
Rattus norvegicus [15] = assay: Neurotoxicity in Sprague-Dawley rat assessed as minimal motor impairment at 30 mg/kg, po after 2 hrs by rotorod test; conditions: in vivo
Rattus norvegicus [16] = assay: Neurotoxicity in Sprague-Dawley rat assessed as minimal motor impairment at 30 mg/kg, po after 0.5 hrs by rotorod test; conditions: in vivo
Rattus norvegicus [17] = assay: Neurotoxicity in Sprague-Dawley rat assessed as minimal motor impairment at 30 mg/kg, po after 0.25 hrs by rotorod test; conditions: in vivo

For `Cl.Cl.Cl.O=c1c2ccc(Cl)cc2oc2c(CN3CCN(CCO)CC3)cccc12`, the Activity (Rattus norvegicus [1]) was “Active”, the Activity (Rattus norvegicus [2]) was “inactive” and the Activity (Mus musculus [3]) was “inactive”. For the same molecule, the inhibition (Rattus norvegicus [4]) was “inactive”, the Ki [5] was 3.93 µM and the Ki [6] was 14.4 µM. For the same molecule, the Activity (Rattus norvegicus [7]) was “inactive”, the Activity (Mus musculus [8]) was “Non-toxic” and the Activity (Mus musculus [9]) was “Toxic”. The Activity (Mus musculus [10]) was “Non-toxic”, the Activity (Mus musculus [11]) was “inactive” and the Activity (Mus musculus [12]) was “inactive”. The Activity (Mus musculus [13]) was “inactive”, the Activity (Rattus norvegicus [14]) was “Non-toxic” and the Activity (Rattus norvegicus [15]) was “Non-toxic”. For the same molecule, the Activity (Rattus norvegicus [16]) was “Non-toxic” and the Activity (Rattus norvegicus [17]) was “Non-toxic”.
